Reference: PMC8892665 (ACS Omega, 2022)
Several values for one entry are separate records, joined by “and”; a condition that tells them apart may be missing. Identical values can stand only once.

Key:
[1] = DPPH free radical scavenging; conditions: for DPPH radical scavenging % inhibition: at 100 μg/mL; for DPPH radical scavenging IC50: concentrations 100, 50, 25, 10 μg/mL, graphical method
Method in brief: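 DPPH (3.92 mg per 100 mL of 82% methanol) was combined with test compound at final 100, 50, 25 or 10 μg/mL and incubated 1 h at 25 °C in the dark. Absorbance at 517 nm. Scavenging % = […]. Triplicate, ascorbic acid positive control, IC50 obtained graphically.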

[2] = molecular target: calf intestinal alkaline phosphatase (CIAP) (Bos taurus, UniProt P19111); experiment: Calf intestinal alkaline phosphatase inhibition assay; type: biochemical
Chain of calf intestinal alkaline phosphatase (CIAP) (P19111 20-533): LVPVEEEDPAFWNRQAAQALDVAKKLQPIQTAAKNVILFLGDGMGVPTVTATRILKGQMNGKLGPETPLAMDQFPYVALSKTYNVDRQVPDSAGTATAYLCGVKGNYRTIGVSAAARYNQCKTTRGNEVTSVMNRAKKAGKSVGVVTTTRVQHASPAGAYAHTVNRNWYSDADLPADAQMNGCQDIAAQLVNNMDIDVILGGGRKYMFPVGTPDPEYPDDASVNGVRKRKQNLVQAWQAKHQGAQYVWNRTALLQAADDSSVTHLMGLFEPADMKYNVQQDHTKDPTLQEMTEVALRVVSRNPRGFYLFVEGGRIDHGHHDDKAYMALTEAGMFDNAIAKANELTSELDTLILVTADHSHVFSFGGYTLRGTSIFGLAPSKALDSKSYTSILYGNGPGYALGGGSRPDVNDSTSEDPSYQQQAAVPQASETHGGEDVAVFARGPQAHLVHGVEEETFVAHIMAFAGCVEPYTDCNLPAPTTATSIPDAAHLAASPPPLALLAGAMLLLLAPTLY

## 4-(2-Hydroxyphenyl)-6-(2-methoxyphenyl)-3,4,6,7-tetrahydro-1H-pyrrolo[3,4-d]pyrimidine-2,5-dione [4i]
[1]
  DPPH radical scavenging % inhibition: less than 50%
[2]
  alkaline phosphatase inhibitory activity (in words): good activity

## 4-(2-Hydroxyphenyl)-6-(2-nitrophenyl)-3,4,6,7-tetrahydro-1H-pyrrolo[3,4-d]pyrimidine-2,5-dione [4h]
[1]
  DPPH radical scavenging % inhibition: approximately 70%
  DPPH radical scavenging IC50: 1.72 µg/mL
[2]
  alkaline phosphatase inhibitory activity (in words): moderate activity

## 4-(2-Hydroxyphenyl)-6-(3-methoxyphenyl)-3,4,6,7-tetrahydro-1H-pyrrolo[3,4-d]pyrimidine-2,5-dione [4k]
[1]
  DPPH radical scavenging % inhibition: less than 50%
[2]
  alkaline phosphatase inhibitory activity (in words): no inhibition

## 4-(4-Hydroxyphenyl)-6-(2-methoxyphenyl)-3,4,6,7-tetrahydro-1H-pyrrolo[3,4-d]pyrimidine-2,5-dione [3k]
[1]
  DPPH radical scavenging % inhibition: less than 50%
[2]
  alkaline phosphatase inhibitory activity (in words): low activities

## 4-(4-Hydroxyphenyl)-6-(3-methoxyphenyl)-3,4,6,7-tetrahydro-1H-pyrrolo[3,4-d]pyrimidine-2,5-dione [3i]
[1]
  DPPH radical scavenging % inhibition: less than 50%
[2]
  alkaline phosphatase inhibitory activity (in words): no inhibition

## 6-(4-Hydroxyphenyl)-6-(2-nitrophenyl)-3,4,6,7-tetrahydro-1H-pyrrolo[3,4-d]pyrimidine-2,5-dione [3h]
[1]
  DPPH radical scavenging % inhibition: about 60%
  DPPH radical scavenging IC50: 2.61 µg/mL
[2]
  alkaline phosphatase inhibitory activity (in words): moderate activity

## O=C1NC2=C(C(=O)N(Cc3ccccc3)C2)C(c2ccc(O)cc2)N1 (stereo not shown) [3a, 6-Benzyl-4-(4-hydroxyphenyl)-3,4,6,7-tetrahydro-1H-pyrrolo[3,4-d]pyrimidine-2,5-dione]
[1]
  DPPH radical scavenging % inhibition: about 60%
  DPPH radical scavenging IC50: 2.61 µg/mL
[2]
  alkaline phosphatase inhibitory activity (in words): no inhibition

## CCCCCCCCN1CC2=C(C1=O)C(c1ccc(O)cc1)NC(=O)N2 (stereo not shown) [3b, 4-(4-Hydroxyphenyl)-6-octyl-3,4,6,7-tetrahydro-1H-pyrrolo[3,4-d]pyrimidine-2,5-dione]
[1]
  DPPH radical scavenging IC50: 2.6 µg/mL

## O=C1NC2=C(C(=O)N(Cc3ccc(Cl)cc3)C2)C(c2ccc(O)cc2)N1 (stereo not shown) [3c, 6-(4-Chlorobenzyl)-4-(4-hydroxyphenyl)-3,4,6,7-tetrahydro-1H-pyrrolo[3,4-d]pyrimidine-2,5-dione]
[1]
  DPPH radical scavenging % inhibition: less than 50%
[2]
  alkaline phosphatase inhibitory activity (in words): low activities

## O=C1NC2=C(C(=O)N(Cc3ccc(F)cc3)C2)C(c2ccc(O)cc2)N1 (stereo not shown) [3d, 6-(4-Fluorobenzyl)-4-(4-hydroxyphenyl)-3,4,6,7-tetrahydro-1H-pyrrolo[3,4-d]pyrimidine-2,5-dione]
[1]
  DPPH radical scavenging % inhibition: less than 50%

## O=C1NC2=C(C(=O)N(c3ccc(F)cc3)C2)C(c2ccc(O)cc2)N1 (stereo not shown) [3f, 6-(4-Fluorophenyl)-4-(4-hydroxyphenyl)-3,4,6,7-tetrahydro-1H-pyrrolo[3,4-d]pyrimidine-2,5-dione]
[1]
  DPPH radical scavenging IC50: 2.86 µg/mL

## O=C1NC2=C(C(=O)N(c3nc4ccccc4[nH]3)C2)C(c2ccc(O)cc2)N1 (stereo not shown) [3g, 6-(1H-Benzo[d]imidazol-2-yl)-4-(4-hydroxyphenyl)-3,4,6,7-tetrahydro-1H-pyrrolo[3,4-d]pyrimidine-2,5-dione]
[1]
  DPPH radical scavenging IC50: 1.85 µg/mL

## COc1ccc(N2CC3=C(C2=O)C(c2ccc(O)cc2)NC(=O)N3)cc1 (stereo not shown) [3j, 4-(4-Hydroxyphenyl)-6-(4-methoxyphenyl)-3,4,6,7-tetrahydro-1H-pyrrolo[3,4-d]pyrimidine-2,5-dione]
[1]
  DPPH radical scavenging IC50: 2.48 µg/mL

## O=C1NC2=C(C(=O)N(Cc3ccccc3)C2)C(c2ccccc2O)N1 (stereo not shown) [4a, 6-Benzyl-4-(2-hydroxyphenyl)-3,4,6,7-tetrahydro-1H-pyrrolo[3,4-d]pyrimidine-2,5-dione]
[1]
  DPPH radical scavenging % inhibition: less than 50%

## CCCCCCCCN1CC2=C(C1=O)C(c1ccccc1O)NC(=O)N2 (stereo not shown) [4b, 4-(2-Hydroxyphenyl)-6-octyl-3,4,6,7-tetrahydro-1H-pyrrolo[3,4-d]pyrimidine-2,5-dione]
[1]
  DPPH radical scavenging IC50: 2.731 µg/mL and 2.73 µg/mL

## O=C1NC2=C(C(=O)N(Cc3ccc(Cl)cc3)C2)C(c2ccccc2O)N1 (stereo not shown) [4c, 6-(4-Chlorobenzyl)-4-(2-hydroxyphenyl)-3,4,6,7-tetrahydro-1H-pyrrolo[3,4-d]pyrimidine-2,5-dione]
[1]
  DPPH radical scavenging % inhibition: less than 50%
[2]
  alkaline phosphatase inhibitory activity (in words): no inhibition

## O=C1NC2=C(C(=O)N(Cc3ccc(F)cc3)C2)C(c2ccccc2O)N1 (stereo not shown) [4d, 6-(4-Fluorobenzyl)-4-(2-hydroxyphenyl)-3,4,6,7-tetrahydro-1H-pyrrolo[3,4-d]pyrimidine-2,5-dione]
[1]
  DPPH radical scavenging % inhibition: less than 50%

## O=C1NC2=C(C(=O)N(c3ccc(Cl)cc3)C2)C(c2ccccc2O)N1 (stereo not shown) [4e, 6-(4-Chlorophenyl)-4-(2-hydroxyphenyl)-3,4,6,7-tetrahydro-1H-pyrrolo[3,4-d]pyrimidine-2,5-dione]
[1]
  DPPH radical scavenging % inhibition: 60%

## O=C1NC2=C(C(=O)N(c3ccc(F)cc3)C2)C(c2ccccc2O)N1 (stereo not shown) [4f, 6-(4-Fluorophenyl)-4-(2-hydroxyphenyl)-3,4,6,7-tetrahydro-1H-pyrrolo[3,4-d]pyrimidine-2,5-dione]
[1]
  DPPH radical scavenging % inhibition: highest percent of inhibition
  DPPH radical scavenging IC50: 0.48 µg/mL
[2]
  alkaline phosphatase inhibitory activity (in words): low activities

## O=C1NC2=C(C(=O)N(c3nc4ccccc4[nH]3)C2)C(c2ccccc2O)N1 (stereo not shown) [4g, 6-(1H-Benzo[d]imidazol-2-yl)-4-(2-hydroxyphenyl)-3,4,6,7-tetrahydro-1H-pyrrolo[3,4-d]pyrimidine-2,5-dione]
[1]
  DPPH radical scavenging % inhibition: 80% and 70–80%
  DPPH radical scavenging IC50: 0.75 µg/mL
[2]
  alkaline phosphatase inhibitory activity (in words): no inhibition

## COc1ccc(N2CC3=C(C2=O)C(c2ccccc2O)NC(=O)N3)cc1 (stereo not shown) [4j, 4-(2-Hydroxyphenyl)-6-(4-methoxyphenyl)-3,4,6,7-tetrahydro-1H-pyrrolo[3,4-d]pyrimidine-2,5-dione]
[1]
  DPPH radical scavenging IC50: 2.45 µg/mL
[2]
  alkaline phosphatase inhibitory activity (in words): low activities

## O=C1O[C@H]([C@@H](O)CO)C(O)=C1O [ascorbic acid, reference compound]
[1]
  DPPH radical scavenging % inhibition: 97%
  DPPH radical scavenging IC50: 0.25 µg/mL
